Experimental data as given in ChEMBL document CHEMBL4385611, “Difluoromethylene at the γ-Lactam α-Position Improves 11-Deoxy-8-aza-PGE1 Series EP4 Receptor Binding and Activity: 11-Deoxy-10,10-difluoro-8-aza-PGE1 Analog (KMN-159) as a Potent EP4 Agonist” (J Med Chem, 2019).

Columns and labels:
[1] = Chemical stability in PBS buffer at pH 7.4 assessed as compound recovery at 4 degC; format: physicochemical
In short: (§1)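 Compound solution in PBS, pH 7.4, held at 4 °C, tested as plain aqueous solution and after autoclaving. A separate sample was exposed to Co-60 gamma irradiation. Read-out is percent of compound recovered.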

[2] = Efflux ratio of apparent permeability from basolateral to apical side over apical to basolateral side in human Caco2 cells at 5 uM after 120 mins by LC-MS/MS analysis; format: ADME, cell-based; details: Caco-2
[3] = Apparent permeability across apical to basolateral side in MDCK-MDR1 cells 120 mins by LC-MS/MS analysis; format: ADME, cell-based, Canis lupus familiaris; details: dog
[4] = Apparent permeability across apical to basolateral side in MDCK-MDR1 cells assessed as drug recovery; format: ADME, cell-based, Canis lupus familiaris; details: dog, read-out: Drug recovery
[5] = Apparent permeability across basolateral to apical side in MDCK-MDR1 cells 120 mins by LC-MS/MS analysis; format: ADME, cell-based, Canis lupus familiaris; details: dog
[6] = Apparent permeability across basolateral to apical side in MDCK-MDR1 cells assessed as drug recovery; format: ADME, cell-based, Canis lupus familiaris; details: dog, read-out: Drug recovery
[7] = Efflux ratio of apparent permeability across basolateral to apical over apical to basolateral side in MDCK-MDR1 cells; format: ADME, cell-based, Canis lupus familiaris; details: dog
[8] = target: Cytochrome P450 3A (Homo sapiens, UniProt P08684+P20815+Q9HB55+P24462); assay: Inhibition of CYP3A in human liver microsomes using testosterone as substrate at 10 uM after 10 mins by HPLC-MS/MS analysis; format: ADME
[9] = Chemical stability in PBS buffer at pH 7.4 assessed as compound recovery at 4 degC under autoclave condition; format: physicochemical; in short: as §1
[10] = Chemical stability of the compound assessed as drug recovery under Co-60 gamma irradiation condition; format: physicochemical; in short: as §1
[11] = target: Prostaglandin E2 receptor EP2 subtype (Homo sapiens, UniProt P43116); assay: Agonist activity at human EP2 receptor expressed in HEK293T/17 cells assessed as increase in GalphaS-mediated CREB activation at 10 uM measured after 6 to 24 hrs by SEAP reporter gene-based chemiluminescence assay relative to control; format: functional, cell-based
Prostaglandin E2 receptor EP2 subtype, sequence (P43116 whole entry): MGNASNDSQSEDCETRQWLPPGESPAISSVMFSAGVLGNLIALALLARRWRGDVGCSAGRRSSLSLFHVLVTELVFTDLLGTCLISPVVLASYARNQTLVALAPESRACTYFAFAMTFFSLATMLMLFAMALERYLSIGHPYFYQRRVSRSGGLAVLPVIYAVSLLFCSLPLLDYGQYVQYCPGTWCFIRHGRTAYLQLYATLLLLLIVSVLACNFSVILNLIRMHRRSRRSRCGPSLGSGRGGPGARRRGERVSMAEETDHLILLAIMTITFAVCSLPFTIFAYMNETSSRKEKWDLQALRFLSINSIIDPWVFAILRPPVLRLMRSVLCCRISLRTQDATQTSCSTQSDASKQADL

Row | Structure (SMILES) | Drug recovery [1] [%] | efflux ratio at 2 h, 5 µM [2] | Papp A→B at 2 h [3] [nm/s] | recovery [4] [%] | Papp B→A at 2 h [5] [nm/s] | recovery [6] [%] | efflux ratio [7] | inhibition (INH) [8] | Drug recovery [9] [%] | Drug recovery [10] [%] | Activity [11] [%]
1 | CCC#CC[C@H](C)[C@H](O)/C=C/[C@H]1CC(F)(F)C(=O)N1CCCCCCC(=O)O | 100 | 1.5 | 5.9 | 84 | 118 | 93 | 20 | Not Active | 100 | 95 | –
2 | CCC#CC[C@H](C)[C@H](O)/C=C/[C@H]1CCC(=O)N1CCCCCCC(=O)O | – | 1.6 | – | – | – | – | – | Not Active | – | – | < 50
